Screening data as filed in PubChem.
Rev-erbA mod: modulators of human Rev-erb alpha DNA binding. P20393. Rev-erbα–FITC-DNA binding, fluorescence polarization, 90 min. activity, % at 10 µM. hit rate 0.79% among 370,000. AID 1259318;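 active = activity above about 14%, limit read from the data; passing the limit was not always enough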;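 note: 0% = DMSO wells with 35 nM protein and 100% = DMSO wells with 750 nM protein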
NR2E3 ag-1: human photoreceptor-specific nuclear receptor agonism. hit rate 0.35% among 360,000. CHO-S Gal4-NCOR/VP16-NR2E3 two-hybrid, luciferase. inhibition of corepressor binding, % at 3.98 µM. Q9Y5X4;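 active = inhibition above the mean of all tested compounds plus 3 SD, cut at about 70% in these data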;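 note: 0% = DMSO with NR2E3 transfected cells and 100% = cells lacking NR2E3 construct; higher means lower luciferase signal from less NR2E3 corepressor binding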
Target sequence (Q9Y5X4 whole entry, looked up, the tested form may be a part): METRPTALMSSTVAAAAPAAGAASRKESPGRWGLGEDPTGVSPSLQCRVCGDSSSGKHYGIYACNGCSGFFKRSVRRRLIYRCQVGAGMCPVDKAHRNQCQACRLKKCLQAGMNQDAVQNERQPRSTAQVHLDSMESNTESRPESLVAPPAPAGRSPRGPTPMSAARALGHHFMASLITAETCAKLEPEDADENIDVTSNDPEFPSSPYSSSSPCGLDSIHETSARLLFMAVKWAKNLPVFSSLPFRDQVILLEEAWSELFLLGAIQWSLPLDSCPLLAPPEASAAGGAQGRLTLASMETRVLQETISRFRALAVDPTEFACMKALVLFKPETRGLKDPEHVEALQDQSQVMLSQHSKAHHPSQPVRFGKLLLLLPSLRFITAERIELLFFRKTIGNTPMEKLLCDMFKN
PG9 Ab binder: binds the HIV-1 gp120 antibody PG9; TR-FRET gp120-PG9 antibody binding; inhibition, % at 6.7 µM; hit rate 0.43% among 360,000; AID 624416; in the data active = inhibition above about 8.5%
NR2E3 ag-2: activates human photoreceptor nuclear receptor NR2E3; GST-NR2E3/biotin-RetCOR TR-FRET, 1536-well; inhibition of corepressor binding, % at 4.78 µM; Q9Y5X4; hit rate 0.12% among 320,000;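 active = percent inhibition above the cutoff of mean plus 3 SD of all tested compounds, set per screening campaign, cut at about 20% in these data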;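 note: 0% = DMSO wells and 100% = biotin wells as full block of FRET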
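Test system: GST-NR2E3 and biotin-RetCOR proteins | Quantity: 1.35 nM GST-tagged NR2E3 final | Medium: Tris pH 7.5 | Also added: 7 nM biotin-RetCOR | Dosing: Compound at 4.8 µM, single dose | Timing: 5 h at 4 °C | Detection: Time-resolved FRET | Read-out basis: Percent inhibition | Benchmarks: Biotin wells as high control, 0.6% DMSO wells as low control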
PG9 binder conf: PG9 antibody binding, confirmed. inhibition, % at 6.7 µM. TR-FRET PG9 antibody binding, biochemical. hit rate 90% among 1,500. AID 651571. shares compounds with PG9 Ab binder; in the data active = inhibition above about 9%
PGV04 Ab binding: counter-screen for PG9 binders: binding control antibody PGV04; shares compounds with PG9 Ab binder; TR-FRET PGV04 antibody-gp120 binding, biochemical; inhibition, % at 6.7 µM; hit rate 95% among 1,500; in the data active = inhibition above about 9.5%
PG9 bind DR: PG9 antibody binding, dose response; shares compounds with PG9 Ab binder; AID 651848; IC50, µM; 95 tested, under 10 active; TR-FRET PG9 antibody-gp120 binding inhibition; in the data active = IC50 below about 10 µM
PGV04 binding DR: binds control antibody PGV04 in PG9 counter-screen; shares compounds with PG9 Ab binder; TR-FRET binding to control antibody PGV04; IC50, µM; hit rate 20% among 95; AID 651937
PG126 binding DR: counter-screen for PG9 binders: binding to control antibody PG126 | IC50, µM | AID 651939 | hit rate 20% among 95 | shares compounds with PG9 Ab binder | TR-FRET binding to antibody PG126, counterscreen
Rev-erbA confirm: confirmation of modulators of human Rev-erb alpha DNA binding; activation, % at 25 µM; shares compounds with Rev-erbA mod; AID 1259319; Rev-erb alpha FITC-DNA binding, fluorescence polarization, 90 min; hit rate 61% among 3,000;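 active = activation at or above a set limit, or at least 3 SD above the negative control mean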;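 note: 0% = 35 nM protein with DMSO and 100% = 750 nM protein high control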
RORg DNA counter: RORgamma DNA-binding activity, dose-response counter-screen | shares compounds with Rev-erbA mod | purified RORgamma protein-FITC-DNA binding, fluorescence polarization | IC50, µM | hit rate 8% among 910 | AID 1259320;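 active = Compounds whose fitted half-maximal concentration for disrupting protein-DNA binding is below 10 micromolar; the record names Rev-erb in its text, so the target is in doubt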
Numbers without * were called inactive; i = inactive; x = no result given. In the library only some 1.4% were active in any assay of this set; here they are far more common. Cut-off read from the data, not from the text of the source, unless noted: active = IC50 below about 9 µM; inactive = the rest.

SMILES	Rev-erbA mod	NR2E3 ag-1	PG9 Ab binder	NR2E3 ag-2	PG9 binder conf	PGV04 Ab binding	Rev-erbA confirm	others
N#C/C(=C/c1ccc(N2CCOCC2)o1)C(=O)NC1CCCCC1	9	5	-14	-7	x	x	x
COc1ccccc1N1CCN(c2ncnc3n[nH]c(Br)c23)CC1	1	-57	0	x	x	x	x
COc1ccc(C2CC(=O)C(c3cccc(OC)c3)=CN2Cc2ccccc2)cc1 (stereo not drawn)	-2	x	1	x	x	x	x
Cc1ccc(-n2c(SCC(=O)NCc3ccco3)nc3sc(C)c(C)c3c2=O)cc1	67*	7	30*	15	29*	42*	63*
CC(C)CCNC(=O)c1cccc(S(=O)(=O)N2CCc3ccccc32)c1	2	-7	3	1	x	x	x
O=c1[nH]cnc2c1sc1nc3c(c(-c4ccc(Cl)cc4)c12)CCC3	39*	-22	11*	-2	28*	16*	10	PG9 bind DR=i;PGV04 binding DR=6.4*;PG126 binding DR=8.6*
Cc1noc(C)c1S(=O)(=O)N1CCCCC1c1cc(C(=O)Nc2cccc3c2CCCC3)no1 (stereo not drawn)	10	-42	-2	x	x	x	x
Cc1cc(-n2c(SCC(=O)NCc3cccs3)nc3n[nH]c(C)c3c2=N)ccc1Cl	43*	19	38*	0	33*	44*	28*
C=C(C)[C@H]1CC=C(C(=O)O)CC1	0	x	x	x	x	x	x
N#CCC[C@H]1CC[C@]2(CCCN(C(=O)c3ccc4ccccc4n3)C2)O1	11	x	x	x	x	x	x
COc1cccc(NC(=O)N(C)C[C@@H]2OCc3cn(nn3)CCCC(=O)N([C@H](C)CO)C[C@H]2C)c1	-3	3	0	x	x	x	x
CCn1c(=NC(=O)c2ccc(N3C(=O)CCC3=O)cc2)sc2c(OC)ccc(OC)c21	82*	-25	16*	2	31*	56*	96*	RORg DNA counter=i
CCCCc1nc2sc3c(=O)n(N)cnc3c2c2c1CCCC2	2	-2	0	-1	x	x	x
COc1ccc2c(C)cc(SCC(=O)N3CCOCC3)nc2c1	5	-5	1	2	x	x	x
N#Cc1c(N)nc(SCC(=O)NCCc2ccccc2)c(C#N)c1-c1cccs1	52*	-4	40*	17	38*	62*	43*	RORg DNA counter=>40
O=c1c2ccccc2nc2sc(Nc3ccc(F)cc3)nn12	100*	-57	12*	3	23*	24*	92*	RORg DNA counter=>40
COc1ccccc1N(C)S(=O)(=O)c1ccc(C(=O)Nc2nc(C)c(C(C)=O)s2)cc1	104*	4	40*	12	41*	61*	87*	RORg DNA counter=>40
Cc1cc(C)c(NC(=O)CSc2nc3ncc(Br)cc3[nH]2)c(C)c1	124*	3	39*	0	41*	65*	99*	RORg DNA counter=>40
O=C(Cn1nnc(-c2ccccc2Cl)n1)NCc1ccc2c(c1)OCO2	0	1	10*	16	11*	14*	x
COc1ccc(C(=O)NC(=S)Nc2ccc3[nH]c(=O)[nH]c3c2)c(OC)c1	101*	-12	37*	-1	53*	52*	55*	PG9 bind DR=i;PGV04 binding DR=6.3*;PG126 binding DR=6.8*;RORg DNA counter=i
CCCOc1ccc(C2C(C(=O)c3ccco3)=C(O)C(=O)N2CCCn2ccnc2)cc1 (stereo not drawn)	2	-24	19*	4	24*	28*	x
CCN(CC)C(=O)CC[C@@H]1CC[C@]2(CCCN(Cc3ccccc3)C2)O1	-1	x	x	x	x	x	x
COc1ccc(NC(=O)COC(=O)c2ccc3c(c2)OCO3)c(OC)c1	175*	-25	22*	x	33*	29*	180*	PG9 bind DR=>67;PGV04 binding DR=i;PG126 binding DR=i;RORg DNA counter=>40
Cc1ccc2nc(SCC(=O)Nc3ccc4sc(C)nc4c3)c(C#N)cc2c1	73*	-7	33*	-2	30*	54*	71*	RORg DNA counter=>40
COc1ccc(OCCSc2nc3ccccc3c(=O)[nH]2)cc1	29*	-2	58*	0	53*	66*	21*
SMILES	Rev-erbA mod	NR2E3 ag-1	PG9 Ab binder	NR2E3 ag-2	PG9 binder conf	PGV04 Ab binding	Rev-erbA confirm	others
COC(=O)c1sc(NC(=S)NC(=O)c2ccccc2)nc1C	23	-19	-1	-5	x	x	x
N#Cc1c(-c2cccs2)cc(C2CC2)nc1SCC(N)=O	52*	-4	8.7*	8	18*	27*	47*	RORg DNA counter=>40
O=S1(=O)c2ccc(Br)cc2OC[C@H](Cc2ccccc2)N1Cc1cn(CCC2OCCCO2)nn1	8	x	x	x	x	x	x
Cn1c(SCC(=O)NCc2ccc3c(c2)OCO3)ncc(C(=O)Nc2ccc(F)cc2)c1=O	40*	-12	21*	1	16*	18*	51*	RORg DNA counter=>40
CN1C(=O)c2cc(NC(=O)Nc3ccccc3)ccc2OC[C@H]2O[C@@H](CC(=O)NCc3ccc(-c4ccccc4)cc3)CC[C@@H]21	21	x	x	x	x	x	x
COc1ccccc1NC(=O)c1sc2ncn(Cc3ccccc3C)c(=O)c2c1C	62*	22	52*	6	55*	74*	23*
COc1ccc(/C=C/c2cc(O)cc(OC3OC(CO)C(O)C(O)C3O)c2)cc1 (stereo not drawn)	0	-105	-1	x	x	x	x
CCOC(=O)[C@]12CCCC3=C1N(CCC3)C(=O)[C@@H](CC(=O)N1CCN(C(=O)c3ccco3)CC1)C2	3	x	x	x	x	x	x
CCn1c(=O)cc(OCC(=O)Nc2cccnc2)c2ccccc21	4	-33	0	2	x	x	x
COc1ccc2[nH]c(C(=O)Nc3ccc(F)cc3Br)cc2c1	68*	-27	16*	-36	22*	65*	79*	RORg DNA counter=>40
CCOc1cc2[nH]c(=S)n(Cc3ccc(C(=O)NCCCN(CC)CC)cc3)c(=O)c2cc1OCC	3	11	-1	2	x	x	x
CCOC(=O)c1c(NC(=O)COC(=O)c2nc(Cl)ccc2Cl)sc(C(=O)NC)c1C	5	-11	7	-3	x	x	x
O=C1CCC[C@H]2Cc3nc4ccccc4cc3C[C@]23CCCN13	-2	x	x	x	x	x	x
Cc1ccc(C(O)c2ncc(-c3ccc(Cl)cc3)[nH]2)cc1F (stereo not drawn)	-6	46	1	x	x	x	x
